# Screening results from PubChem BioAssay.
# SF1 activator: SF-1 (human) activation; CHO-K1 Gal4-SF-1 LBD luciferase reporter; % increase over DMSO SF-1-specific signal; 65,000 compounds, 1.9% hits; activation, % at 10 µM; AID 522;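 active = activation above the mean activation of all tested compounds plus 3 SD, cut at about 50% in these data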
#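 Test system: transient Gal4-SF-1 LBD reporter, CHO-K1; Amount: 4,000 CHO-K1 cells per well; Doses: 10 µM only; Timing: compound exposure 20 h at 37 °C; Signal: luciferase light emission; Read-out basis: percent activation relative to DMSO median and mock-transfected background; Control set: DMSO negative control and −SF1 background wells; Replicates: one test per compound.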
# M1 antagonist: M1 muscarinic receptor (rat) antagonism. P08482. CHO-M1 cells, Fluo-4 calcium, ACh EC80 antagonist mode; hits give low values. B-score at 10 µM. 64,000 compounds, 3.4% hits. AID 628;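 active = calcium fluorescence response, raw or row-and-column corrected B-score, differing from the plate sample mean either way at a set confidence level, mostly lower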
# M1 agonist: M1 muscarinic receptor agonism | AID 626 | B-score at 10 µM | 64,000 compounds, 3% hits | CHO-M1 cells, Fluo-4 calcium fluorescence, agonist mode; hits give high values;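 active = fluorescence rise, raw or as B-score row- and column-corrected plate score, outside the 99.7% band of its plate's samples, either direction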
# mHtt clearance: mutant huntingtin protein clearance; HeLa Exon1htt(103Q)mCFP, aggregate imaging; zero = plate's median compound well; inhibition, % at 1.5 µM; 47,000 compounds, 0.42% hits; AID 853;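 active = inhibition of aggregate fluorescence above about 70%, also judged a hit by eye on the cell image, limit read from the data, passing the limit was not always enough; inconclusive = no rule stated for this call; inactive = not judged a hit on image review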;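 also: cells exposed to compound for three days before fixation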
# D1 mod: allosteric modulators of human D1 dopamine receptor; P21728; HEK293 D1, CRE-luciferase, dopamine EC30 potentiation; actives deviate in either direction; B-score at 10 µM; 58,000 compounds, 5.9% hits;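 active = luminescence count or its row- and column-corrected plate score outside the 99.7% band of the plate's sample wells, on either side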
# Target sequence (P21728 whole entry, looked up): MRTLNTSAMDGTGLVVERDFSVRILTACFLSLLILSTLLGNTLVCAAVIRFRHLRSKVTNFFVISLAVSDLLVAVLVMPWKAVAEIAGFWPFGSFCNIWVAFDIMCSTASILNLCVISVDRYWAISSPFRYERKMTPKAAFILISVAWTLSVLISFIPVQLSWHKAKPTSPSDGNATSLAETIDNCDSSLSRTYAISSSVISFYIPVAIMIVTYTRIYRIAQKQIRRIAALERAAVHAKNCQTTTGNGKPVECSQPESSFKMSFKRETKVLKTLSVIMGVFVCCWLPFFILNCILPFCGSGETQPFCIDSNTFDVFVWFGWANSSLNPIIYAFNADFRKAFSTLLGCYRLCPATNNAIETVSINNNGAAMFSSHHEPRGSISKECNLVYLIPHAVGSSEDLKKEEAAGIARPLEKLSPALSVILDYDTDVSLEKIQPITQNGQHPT
# RORA act: RORA (human) activation. P35398. CHO-K1 Gal4-RORA LBD luciferase reporter, luminescence; percent increase over mock-subtracted basal signal. activation, % at 10 µM. 65,000 compounds, 1.5% hits. AID 560;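 active = activation above the mean of all tested compounds plus 3 SD, cut at about 49% in these data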;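 also: 0% = DMSO-treated RORA cells and 100% = added signal equal to DMSO minus mock-transfected cells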
# M1 agonist conf: rat M1 muscarinic agonism, confirmation. CHO-M1 cells, Fluo-4 calcium fluorescence, agonist mode; actives lie on both sides. fluorescence change (max-min) at 10 µM. shares compounds with M1 agonist. 1,700 compounds, 19% hits;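 active = fluorescence change differs from the solvent-only DMSO control mean at a set confidence level in both duplicate runs; inconclusive = differs from solvent-only control mean in just one of two runs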;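 also: an EC20 dose of acetylcholine follows compound addition during the same imaging run; raw fluorescence intensity difference in instrument units with no normalization to controls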
# M4 agonist ctr: rat M4 muscarinic agonism, M1 counter-screen; shares compounds with M1 agonist; CHO M4/Gqi5 cells, Fluo-4 calcium fluorescence, agonist mode; actives lie on both sides; fluorescence change (max-min) at 10 µM; 1,700 compounds, 9% hits;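 active = fluorescence change differing from the plate's solvent-only control wells at 99.7% confidence in both duplicates, whether higher or lower; inconclusive = differs from solvent controls in only one of two duplicates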
# * = called active by the depositor; u = inconclusive; x = not tested or not shown. Only some compounds are listed: those with a hit (about 11% of all), similar ones and a draw of the others.
SMILES,SF1 activator,M1 antagonist,M1 agonist,mHtt clearance,D1 mod,RORA act,M1 agonist conf,M4 agonist ctr
Cc1ccc(NC(=O)N(Cc2ccc3c(c2)OCO3)Cc2cc3cc4c(cc3[nH]c2=O)OCCO4)cc1,49,-0.32,0.63,-75,0.83,7,x,x
O=C(Cc1cccs1)Nc1cccc(C(=O)Nc2ccco2)c1,5,-0.43,5.5*,-28,0.058,-6,-4.1,u
Cc1ccc(S(=O)(=O)N2CCCC2C(=O)OCc2ccco2)cc1 (configuration not stated),-16,-1,0.017,x,-1.5,-20,x,x
Cc1ccc(S(=O)(=O)c2c(N)n(Cc3ccco3)c3nc4ccccc4nc23)cc1,-9,0.051,12*,24,x,7,39,-10
COc1ccccc1OCC(O)Cn1c(Br)nc2c1c(=O)[nH]c(=O)n2C (configuration not stated),16,-0.12,4*,-18,-1.4,-17,-12,-21
CCCCn1c(SCC(=O)NCc2cccs2)nc2c1c(=O)n(C)c(=O)n2C,6,0.57,0.12,x,-0.016,-17,x,x
COC(=O)Cn1cnc2c(nnn2-c2cccc(Cl)c2)c1=O,7,x,x,x,x,-14,x,x
COc1cccc(C2C3CN(C)CC=C3C(C#N)=C(N)C2(C#N)C#N)c1OC (configuration not stated),-2,0.42,87*,-29,-4.4,-12,651*,605*
COc1ccc(S(=O)(=O)N2CCc3ccccc32)cc1C(=O)OCc1c(C)noc1C,-6,-0.019,0.72,x,x,-32,x,x
COc1ccc(-c2cc(C(F)(F)F)n3nc(C(=O)Nc4cc(C)on4)cc3n2)cc1OC,-1,-0.43,24*,-5,0.8,-1,179*,53
COC(=O)c1ccc(OC)c(CSc2nnc(COc3cccc(C)c3)o2)c1,4,0.14,0.31,x,0.13,-12,x,x
CCOc1ccc2nc(NCCNC(=O)CC)c(C#N)cc2c1,-2,-0.52,9.7*,-23,0.69,10,133*,71
Cc1ccc(O)c(NC(=O)c2cccc(NC(=O)c3ccco3)c2)c1,5,0.68,2.6*,-34,x,-1,-26*,-53
COc1ccc(NC(=O)C(C)NS(=O)(=O)c2ccc(NC(C)=O)cc2)cc1Cl (configuration not stated),-8,-0.022,1,-106,-0.47,0,x,x
CCCn1nc(-c2ccccc2)c2nc3ccccc3nc21,-15,0.5,475*,-41,2,-16,492*,1201*
COc1ccc(CCn2c(-c3ccco3)nc3ccccc3c2=O)cc1OC,9,-2.1*,11*,x,x,4,u,-73*
O=C(c1ccc2nc(N3CCOCC3)sc2c1)N1CCCC1,0,0.052,0.011,x,2.3,14,x,x
COCc1[nH]nc2c1C(c1ccccc1Cl)C(C#N)=C(N)O2 (configuration not stated),-7,0.045,1.5*,43,x,-13,-8.9,-18
Nc1cc(Cl)ccc1N1CCOCC1,20,-1.3,-0.061,45,x,-7,x,x
COc1cc(-c2nnc(COC(=O)C3c4ccccc4Oc4ccccc43)o2)cc(OC)c1OC,-13,-1.7,1.6,x,0.0045,-3,x,x
Cc1cc(C)c(NC(=O)C2CCCN2CCO)c(C)c1 (configuration not stated),-2,0.22,2*,-12,0.12,27,1.8,-8.9
COCCN(CCOC)Cc1c(C)[nH]c2ccccc2c1=O,-2,-0.0014,0.63,x,0.51,-11,x,x
O=C(C(Cc1ccccc1)N1C(=O)c2ccccc2C1=O)N1CCc2ccccc21 (configuration not stated),x,x,x,-9,x,x,x,x
COc1ccc(CNC(=O)Cc2nn(C)c(=O)c3ccccc23)cc1,-42,-0.48,11*,x,-0.81,-42,8.4,3.6
CN(C)c1ccc(N/C=C/C(=O)c2ccccc2)cc1,-66,-0.065,2.5*,x,-4.4*,-29,u,-8.6
SMILES,SF1 activator,M1 antagonist,M1 agonist,mHtt clearance,D1 mod,RORA act,M1 agonist conf,M4 agonist ctr
O=C(NCc1ccccc1)N1CCn2c(nc3ccccc32)C1,-14,0.99,0.0044,x,0.61,-1,x,x
CCc1ccc(-c2cn3nc(C)c(C)nc3n2)cc1,-81,1.3,7.3*,x,x,-86,89*,39
CC(=O)N(c1ccccc1)c1c(F)c(F)c(F)c(F)c1F,17,0.21,3.9*,10,0.15,6,-7.2,-0.88
O=S(=O)(NCCOCC(F)(F)C(F)F)c1ccc2oc3ccccc3c2c1,-16,-1.1,15*,10,x,12,-22*,-31
COc1ccc(OC)c(N(CC(=O)Nc2ccc3c(c2)OCO3)S(=O)(=O)c2ccccc2)c1,0,0.5,2.8*,x,-2,7,u,u
Cc1cccc(OCC(=O)OCC(=O)c2c(N)n(C)c(=O)n(C)c2=O)c1,10,-0.49,-0.17,35,-0.52,-11,x,x
O=C(NCC1CCC(C(=O)O)CC1)c1cccnc1 (configuration not stated),-25,-0.3,-0.057,x,0.8,-8,x,x
CCOc1ccc2nc(NC(=O)C3CCN(S(=O)(=O)c4cnc[nH]4)CC3)sc2c1,-3,0.093,0.22,x,0.55,-43,x,x
Cc1csc(NC(=O)c2ccco2)n1,16,0.42,-0.14,x,0.0071,32,x,x
COc1cc2c(cc1OC)-c1cc(OCCN3CCOCC3)nc(=O)n1CC2,7,-0.3,-0.46,-22,3,-4,x,x
COc1ccc(S(=O)(=O)C(C#N)c2nc3ccccc3nc2N2CCC(C)CC2)cc1 (configuration not stated),13,0.9,3.9*,x,0.82,8,u,-43
CN(CCCNC(=O)c1cccc(N2CCCC2=O)c1)c1ccccc1,-1,0.82,-0.54,x,x,-17,x,x
Cc1ccc(NC(=O)CCSc2nnnn2-c2ccc3c(c2)OCO3)cc1C,-6,-0.17,-2.7*,3,-0.051,14,-5.8,-19
O=C1c2ccccc2C(=O)N1SC1CCCCC1,-28,-0.76,6.4*,x,x,-6,u,-43
COc1cccc(N2CCN(c3c4c(nc5ncnn35)CCC4)CC2)c1,-15,0.16,6.7*,-9,-0.64,-6,-1.9,-45
